Measured values published in PMC10501872 (Acta Pharmaceutica Sinica. B, 2023).

Key:
TLR2 [1] = target: T1, TLR2 (Homo sapiens, UniProt O60603); assay: QUANTI-blue SEAP assay, Pam3CSK4-stimulated HEK-Blue hTLR2 cells; type: cell-based
Summary of the method: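 HEK-Blue hTLR2 cells (4 × 10^4 per well) were grown 24 h at 37 °C, 5% CO2 in DMEM with 10% FBS, then given fresh medium. Graded test compound and Pam3CSK4 (100 ng/mL) were added for 24 h. Supernatant was mixed 1:1 with QUANTI-Blue, shaken in the dark, and OD620 read at 15–30 min.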

TLR2/6 = TLR2/6 (Homo sapiens, UniProt O60603); assay: SEAP signaling induced by Pam2CSK4 in HEK-Blue hTLR2 cells; type: cell-based; settings: Pam2CSK4 100 ng/mL, 24 h
HEK-Blue hTLR2 cells = assay: Cell toxicity assay; type: cell-based, human; settings: 24 h, CCK-8
Summary of the method: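 HEK-hTLR2 cells were seeded at 3 × 10^4 per well in DMEM with 10% FBS and left overnight at 37 °C. Graded concentrations of test compound were added for 24 h at 37 °C. CCK-8 was then added for 1–4 h at 37 °C and absorbance read at 450 nm.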

Water solubility = type: physicochemical
[2] = test system: healthy human peripheral blood mononuclear cells (PBMCs); assay: Cytokines ELISA, Pam3CSK4-treated PBMCs; type: cell-based; settings: 5 μmol/L, Pam3CSK4 100 ng/mL, 24 h
Summary of the method: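 Human PBMCs were seeded at 0.5 × 10^6 per well in RPMI 1640 with 10% FBS. Test compound plus Pam3CSK4 (100 ng/mL) was added for 24 h at 37 °C, 5% CO2. Supernatants were stored at −80 °C, then assayed by sandwich ELISA with recombinant cytokine standards, in triplicate.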

TLR4 [3] = assay: Cytokines ELISA, LPS-treated peritoneal macrophages and THP-1 cells; type: cell-based, human and murine; settings: LPS 100 ng/mL, 24 h
Summary of the method: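 Thioglycolate-elicited peritoneal macrophages from C57BL/6 mice were seeded at 0.5 × 10^6 per well in RPMI 1640 with 10% FBS. THP-1 cells (2.5 × 10^5 cells/mL) were differentiated with 100 nmol/L PMA for 24 h, washed and rested 24 h in fresh medium. Both cell types received LPS (100 ng/mL) plus graded test compound for 24 h at 37 °C. Supernatants were frozen at −80 °C and cytokines quantified by sandwich ELISA against recombinant standards, in triplicate.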

[4] = test system: primary murine peritoneal macrophages; assay: Nitric oxide; type: cell-based, mouse; settings: 10 μmol/L; Pam3CSK4 100 ng/mL, IFN-γ 40 ng/mL
Summary of the method: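 Thioglycolate-elicited peritoneal macrophages from 6–8-week C57BL/6 mice were seeded at 1 × 10^6 per well. Cells were exposed to IFN-γ (40 ng/mL) and Pam3CSK4 (100 ng/mL) with test compound for 48 h. Nitrite was read at 570 nm against a sodium nitrite standard curve.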

TLR2 [5] = target: T1, TLR2; assay: Surface plasmon resonance, hTLR2; type: binding
Summary of the method: (§1)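 For SPR chip coating, human TLR2 was expressed in insect H5 cells and diluted in PBS to 1 mg/mL. Commercial human TLR4 protein was diluted in PBS to 0.1 mg/mL.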

TLR4 [6] = target: T2, TLR4 (Homo sapiens, UniProt O00206); assay: Surface plasmon resonance, hTLR4; type: binding; settings: SPR
Summary of the method: as §1
Target sequence in this assay (O00206 24-631 limits assumed): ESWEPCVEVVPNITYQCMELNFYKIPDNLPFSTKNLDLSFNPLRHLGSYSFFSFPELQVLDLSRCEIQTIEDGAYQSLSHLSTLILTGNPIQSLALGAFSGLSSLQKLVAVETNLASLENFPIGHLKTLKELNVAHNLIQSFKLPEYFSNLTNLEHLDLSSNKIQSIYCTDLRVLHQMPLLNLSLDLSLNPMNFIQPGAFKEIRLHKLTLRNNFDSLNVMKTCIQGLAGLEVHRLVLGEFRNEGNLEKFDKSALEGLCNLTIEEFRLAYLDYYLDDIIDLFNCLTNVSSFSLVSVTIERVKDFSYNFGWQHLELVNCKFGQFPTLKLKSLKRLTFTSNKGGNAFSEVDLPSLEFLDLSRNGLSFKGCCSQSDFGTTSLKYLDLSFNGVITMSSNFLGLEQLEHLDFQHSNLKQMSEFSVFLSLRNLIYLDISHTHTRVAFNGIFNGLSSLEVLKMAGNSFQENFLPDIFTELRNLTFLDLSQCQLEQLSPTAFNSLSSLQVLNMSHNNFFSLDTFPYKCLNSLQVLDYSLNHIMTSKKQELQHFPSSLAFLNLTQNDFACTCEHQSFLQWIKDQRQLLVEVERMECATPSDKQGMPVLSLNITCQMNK

TLR2 [7] = target: T1, TLR2; assay: Cellular thermal shift assay, TLR2; type: binding; settings: 20 μmol/L, THP-1 cells, 45 to 53 °C, especially at 51 °C
TLR4 [8] = target: T2, TLR4; assay: Cellular thermal shift assay, TLR4; type: binding; settings: 20 μmol/L, THP-1 cells
Target sequence in this assay (O00206 24-839): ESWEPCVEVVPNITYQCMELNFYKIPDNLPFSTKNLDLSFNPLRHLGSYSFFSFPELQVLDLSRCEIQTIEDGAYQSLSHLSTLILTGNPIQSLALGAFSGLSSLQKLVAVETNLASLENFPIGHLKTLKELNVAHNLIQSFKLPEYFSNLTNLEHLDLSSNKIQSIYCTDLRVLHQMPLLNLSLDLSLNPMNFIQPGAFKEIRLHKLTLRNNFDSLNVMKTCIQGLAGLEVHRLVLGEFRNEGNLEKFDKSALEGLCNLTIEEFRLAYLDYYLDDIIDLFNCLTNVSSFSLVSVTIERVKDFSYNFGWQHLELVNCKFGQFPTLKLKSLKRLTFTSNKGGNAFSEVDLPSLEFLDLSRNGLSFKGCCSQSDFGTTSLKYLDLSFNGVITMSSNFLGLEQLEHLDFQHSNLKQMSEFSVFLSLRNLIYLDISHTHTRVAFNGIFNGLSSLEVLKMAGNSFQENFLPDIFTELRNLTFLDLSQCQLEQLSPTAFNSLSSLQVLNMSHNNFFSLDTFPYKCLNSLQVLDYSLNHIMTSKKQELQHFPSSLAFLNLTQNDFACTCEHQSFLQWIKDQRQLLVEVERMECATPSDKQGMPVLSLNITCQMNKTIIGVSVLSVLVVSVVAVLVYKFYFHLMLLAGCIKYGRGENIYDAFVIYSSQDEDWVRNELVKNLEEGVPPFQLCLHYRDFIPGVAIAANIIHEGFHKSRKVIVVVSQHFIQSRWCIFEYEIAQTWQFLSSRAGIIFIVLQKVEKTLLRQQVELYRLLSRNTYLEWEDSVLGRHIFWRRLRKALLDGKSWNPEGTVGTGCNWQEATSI

TLR2 [9] = target: T1, TLR2; assay: Competitive combination assay with Rhodamine-Pam3CSK4; type: cell-based; settings: 1 μmol/L, Rhodamine-Pam3CSK4 800 ng/mL, 4 h
Summary of the method: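 HEK-hTLR2 cells (3 × 10^4 per well) were seeded in DMEM with 10% FBS and left overnight. Medium was replaced with DMEM containing 800 ng/mL rhodamine-Pam3CSK4 and 1 μmol/L test compound for 4 h. After three PBS washes, nuclei were stained with DAPI for 5 min, cells were washed again and imaged by confocal microscopy.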

[10] = test system: mouse primary peritoneal macrophage; assay: Peritoneal macrophage phenotype assay; type: cell-based; settings: 10 μmol/L
Summary of the method: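 Peritoneal macrophages were plated at 1 × 10^6 per well in RPMI 1640 with 10% FBS and left overnight. Cells were treated for 24 h with medium, Pam3CSK4 (100 ng/mL) + IFN-γ (40 ng/mL), or LPS (100 ng/mL) + IFN-γ (40 ng/mL), each with test compound. Cells were trypsinised, stained 30 min for CD86 and CD11b, and analysed by flow cytometry.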

mouse primary BMDCs = assay: BMDCs activation assay; type: cell-based; settings: 10 μmol/L
Summary of the method: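 BMDCs were generated from femur and tibia marrow of C57BL/6 mice and collected on day 7. They were seeded at 5 × 10^5 per well in RPMI 1640 with 10% FBS and left overnight. Cells then received Pam3CSK4 (300 ng/mL) or LPS (100 ng/mL) plus test compound for 24 h. Harvested cells were stained 30 min for CD86, CD80 and CD11c and read by flow cytometry.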

C57Bl/6 mice [11] = assay: Carrageenan-induced paw edema model; type: in vivo, mouse; settings: at 4 h; for paw swelling (measured by volume): ip prior to carrageenan
Summary of the method: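 Male C57Bl/6 mice (6–8 weeks) were randomised into four groups of six. Saline, indomethacin (10 mg/kg ip) or test compound (5 mg/kg ip) was given 1 h before 50 μL 1% carrageenan was injected into the right hind plantar paw. Paw volume was read by plethysmometer at baseline and at 1, 4, 8 and 24 h. At 4 h, paws were weighed and homogenised in 0.5% HTAB phosphate buffer (pH 6.0); supernatant triplicates were assayed with 3,3′-dimethoxybenzidine/1% H2O2 for MPO.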

C57Bl/6 mice [12] = assay: DSS-induced colitis; type: in vivo, mouse; settings: for weight loss: oral administration, Day 8
Summary of the method: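 Colitis was induced with 3.5% DSS in drinking water for 5 days (not in controls), followed by normal water. From Day 2, test compound (5 or 25 mg/kg), dexamethasone (25 mg/kg) or vehicle was given orally. Body weight was recorded daily and mice were killed on Day 8. Colon was lysed in RIPA with protease/phosphatase inhibitors by sonication at 4 °C and spun at 12,000×g for 30 min. IL-6 and TNF-α were measured by ELISA on BCA-equalised protein.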

C57Bl/6 mice [13] = assay: Cecum ligation and puncture sepsis model; type: in vivo, mouse; settings: oral 5 and 25 mg/kg 1 h before CLP; serum and lung tissue, 8 h
Summary of the method: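 Male C57Bl/6 mice aged 6–8 weeks were used for polymicrobial sepsis by CLP. Test compound was given orally 1 h before surgery; sham-operated mice received the same volume of saline. Serum and lung tissue were taken 8 h after surgery for ELISA.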

[14] = Pharmacokinetics in rat plasma; type: in vivo; settings: for AUC: rat plasma; for AUC / half-life: n = 5; for half-life: t1/2, rat plasma
KM mice = assay: Toxicity studies in vivo; parameters: species or system mouse; settings: 250 mg/kg oral on Day 1, 3 and 5; Day 7
Summary of the method: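 Male and female KM mice (6–8 weeks) were split into control and treated groups of 10 (half male). Test compound was given orally on Days 1, 3 and 5; controls received the same volume of solvent. Body weight was recorded daily. On Day 7, mice were killed and tissues taken for H&E pathology.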

T1 sequence (O60603 21-784): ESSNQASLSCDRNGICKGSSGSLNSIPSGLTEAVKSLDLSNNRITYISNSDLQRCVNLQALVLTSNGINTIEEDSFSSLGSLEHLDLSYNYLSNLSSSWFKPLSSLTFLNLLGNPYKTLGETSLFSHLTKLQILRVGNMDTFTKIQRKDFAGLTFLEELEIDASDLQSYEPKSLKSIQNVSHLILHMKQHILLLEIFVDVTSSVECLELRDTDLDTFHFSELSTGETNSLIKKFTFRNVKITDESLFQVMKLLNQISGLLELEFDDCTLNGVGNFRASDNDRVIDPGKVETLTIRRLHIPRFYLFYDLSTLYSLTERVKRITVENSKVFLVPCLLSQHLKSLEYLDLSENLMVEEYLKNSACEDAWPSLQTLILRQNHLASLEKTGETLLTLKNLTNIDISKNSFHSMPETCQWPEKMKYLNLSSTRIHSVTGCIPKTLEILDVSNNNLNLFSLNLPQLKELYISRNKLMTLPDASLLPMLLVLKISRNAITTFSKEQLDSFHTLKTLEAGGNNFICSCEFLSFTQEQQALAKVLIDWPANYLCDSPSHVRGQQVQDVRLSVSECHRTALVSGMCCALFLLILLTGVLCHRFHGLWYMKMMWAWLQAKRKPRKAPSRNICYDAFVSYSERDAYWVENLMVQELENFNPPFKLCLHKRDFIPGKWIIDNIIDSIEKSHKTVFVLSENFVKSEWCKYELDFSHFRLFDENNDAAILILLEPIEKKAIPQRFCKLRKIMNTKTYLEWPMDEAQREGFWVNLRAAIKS
Sequence of TLR2/6 (O60603 21-784): as above

COc1ccc2c(=O)oc3c(OC)cc(CC(O)CN(C)C)c4c(=O)oc1c2c34 (stereo not drawn) [SMU-Y6]
IC50 (TLR2 [1]): 110 ± 40 nM | improvement of activity compared with Taspine (TLR2 [1]; vs Taspine): 10 fold | SEAP signaling induced by Pam2CSK4 (TLR2/6): suppressed the SEAP signaling | cytotoxicity compared with Taspine (HEK-Blue hTLR2 cells): reduced toxicity | water solubility relative to Taspine (Water solubility; vs Taspine): 20 times | release of IL-1β [2]: completely inhibited | release of TNF-α [2]: completely inhibited | inhibitory activity with regards to TLR4 (TNF-α, IL-6) (TLR4 [3]): little or even no inhibitory activity | production of NO induced by Pam3CSK4 [4]: significantly reduced | Kd (TLR2 [5]): 180 nM | time to complete dissociation from TLR2 protein (TLR2 [5]; SPR): 500 s | binding signal to recombinant hTLR4 protein (TLR4 [6]): did not detect a binding signal | thermal stabilization of TLR2 protein (TLR2 [7]): higher thermal stabilization | thermal stabilization of TLR4 (TLR4 [8]): failed to induce the thermal stabilization | fluorescence intensity of Rhodamine-Pam3CSK4 (TLR2 [9]): reduced the fluorescence intensity | polarization induced by LPS and IFN-γ [10]: no effect | LPS-induced activation of BMDCs (mouse primary BMDCs): failed to reverse | percentage of CD80+ CD86+ cells (mouse primary BMDCs; Pam3CSK4, 16.6% without compound): 8.1% | activity of local myeloperoxidase (MPO) in paw tissue (C57Bl/6 mice [11]): reversed | paw swelling (measured by volume) (C57Bl/6 mice [11]): significantly reduced | weight loss (C57Bl/6 mice [12]): reduced weight loss | IL-6 in local colonic tissue (C57Bl/6 mice [12]; oral, 5 and 25 mg/kg): reduced the production | TNF-α in local colonic tissue (C57Bl/6 mice [12]; oral, 5 and 25 mg/kg): reduced the production | production of IL-6 in sepsis (C57Bl/6 mice [13]): significantly reduced the production | production of TNF-α in sepsis (C57Bl/6 mice [13]): significantly reduced the production | Cmax ([14]; ip): 208 ± 31.1 ng/mL | Tmax ([14]; ip): 0.25 ± 0.01 h | AUC ([14]; ip, AUC0‒t, intraperitoneal injection): 1790 ± 410 ng·h/mL | AUC ([14]; ip, AUC0‒∞, intraperitoneal injection): 2160 ± 600 ng·h/mL | half-life ([14]; ip, intraperitoneal injection): 9.16 ± 1.11 h | Cmax ([14]; po): 52.3 ± 5.83 ng/mL | Tmax ([14]; po): 3 ± 1 h | AUC ([14]; po, AUC0‒t, oral administration): 619 ± 84.2 ng·h/mL | AUC ([14]; po, AUC0‒∞, oral administration): 844 ± 184 ng·h/mL | half-life ([14]; po, oral administration): 11.5 ± 2.7 h | immediate toxicity (KM mice): did not seem to exhibit immediate toxicity | pathological analysis of heart, liver, spleen, lung and kidney (KM mice): no obvious organic damage

CCOC(=O)C1=CCCC[C@H]1S(=O)(=O)Nc1ccc(F)cc1Cl [TAK-242, reference compound]
binding signal to recombinant hTLR4 protein (TLR4 [6]): exhibited the ability to bind

COc1ccc2c(=O)oc3c(OC)cc(CCN(C)C)c4c(=O)oc1c2c34 [Taspine, reference compound]
water solubility (Water solubility): poor water solubility

COc1ccc2c(c1)c(CC(=O)O)c(C)n2C(=O)c1ccc(Cl)cc1 [indomethacin, reference compound]
activity of local myeloperoxidase (MPO) in paw tissue (C57Bl/6 mice [11]): reversed | paw swelling (measured by volume) (C57Bl/6 mice [11]): significantly reduced

C[C@@H]1C[C@H]2[C@@H]3CCC4=CC(=O)C=C[C@]4(C)[C@@]3(F)[C@@H](O)C[C@]2(C)[C@@]1(O)C(=O)CO [dexamethasone, reference compound]
weight loss (C57Bl/6 mice [12]): reduced weight loss
